Measured values reported in BindingDB's records for doi:10.1016/j.bmc.2020.115710 (Indiana University School of Medicine, 2020).

Experiments:
[1] = target: T1, Co-chaperonin GroES (Escherichia coli, UniProt Q7BGE6); assay: Inhibition of Escherichia coli GroEL/ES assessed as inhibition of native malate dehydrogenase treated after denatured malate dehydrogenase completely refold
T1 sequence (Q7BGE6 whole entry): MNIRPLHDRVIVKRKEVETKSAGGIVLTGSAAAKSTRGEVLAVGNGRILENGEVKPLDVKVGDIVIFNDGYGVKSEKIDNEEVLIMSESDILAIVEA
In short: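 Counter-screen on native MDH activity: compounds are added only after GroEL/ES has fully refolded the denatured MDH, so the assay flags compounds that act on the MDH reporter reaction itself. IC50 values are averages from at least five replicates. […] DMSO serves as the negative control.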

[2] = target: T1, Co-chaperonin GroES; assay: Inhibition of Escherichia coli GroEL/ES assessed as inhibition of native malate dehydrogenase treated after denatured malate dehydrogenase completely refold in presence of NfsB nitroreductase
In short: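 Native MDH counter-screen with 10 µg/mL E. coli NfsB nitroreductase added to the initial GroEL/ES-dMDH solution. Compounds are added after the EDTA quench, then incubated 10 min at 37°C with NADH to bioactivate nitrofurans. Compounds in the reporter step span 56 µM to 25 nM (3-fold series).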

| SMILES | IC50 [1] [µM] | IC50 [2] [µM] |
| --- | --- | --- |
| O=C(N/N=C/c1ccc([N+](=O)[O-])o1)c1ccc(O)cc1 [NIFUROXAZIDE] | > 63 | > 56 |
| O=C(N/N=C/c1ccc([N+](=O)[O-])o1)c1cccs1 | > 63 | > 56 |
| O=C(N/N=C/c1ccc([N+](=O)[O-])o1)c1ccccc1 | > 63 | > 56 |
| O=C1CN(/N=C/c2ccc([N+](=O)[O-])o2)C(=O)N1 [MLS000028500] | > 63 | > 56 |
| CN(C)c1ccc(C(=O)N/N=C/c2ccc([N+](=O)[O-])o2)cc1 | > 63 | > 56 |
| COc1ccc(C(=O)N/N=C/c2ccc([N+](=O)[O-])o2)cc1 | > 63 | > 56 |
| O=C(N/N=C/c1ccc([N+](=O)[O-])o1)c1ccc(Cl)s1 | > 63 | > 56 |
| O=C(N/N=C/c1ccc([N+](=O)[O-])o1)c1ccncc1 [N-[(E)-(5-nitro-2-furanyl)methylideneamino]-4-pyridinecarboxamide] | > 63 | > 56 |
